Source: PubChem
CRFR2-BP ag – agonists of CRF-BP/CRF-R2 complex, primary screen, cell-based, HEK293, calcium dye fluorescence, uHTS. CRF-binding protein / CRF receptor 2 complex (human). calcium dye fluorescence (FLIPR); percent of saturating CRF peptide response. activation, % at 13.2 µM. hit rate 0.46% among 350,000. AID 588473, 2011;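 active = activation of at least 50%, plus an integration ratio under a set limit after plate pattern correction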;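 note: plate controls were neutral control wells without compound for no effect and CRF at EC100 for full effect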
GPR7 antagonist – GPR7 receptor antagonists, primary screen, cell-based, fluorescence, single concentration. Neuropeptides B/W receptor type 1 (Homo sapiens), P48145. GPR7-expressing cells, fluorescence antagonist assay. inhibition, % at 4.4 µM. hit rate 1.1% among 290,000; in the data active = inhibition above about 16%, passing the limit was not always enough;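 note: cells stimulated with the agonist NPW; 0% = agonist with vehicle and 100% = vehicle without agonist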
CRFBP-R2 block – antagonists of CRF-BP/CRF-R2 complex, primary screen, cell-based, HEK293, calcium dye fluorescence, uHTS; inhibition, % at 11.8 µM; CRF-induced calcium fluorescence; hit rate 0.59% among 350,000;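 active = inhibition of the ligand-induced calcium signal above about 50% at the single tested concentration, limit read from the data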
zfTRPN1 agonist – zebrafish TRPN1 channel agonists, primary screen, cell-based, HEK293, calcium fluorescence. transient receptor potential cation channel N1 (TRPN1/NompC), Danio rerio. HEK293 zebrafish TRPN1-YFP, Fluo-8 calcium fluorescence; 100% = response to 87 µM carbachol. activation, % at 3 µM. hit rate 0.18% among 220,000. AID 1424, 2008;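 active = activation above its plate's cutoff, the mean activation of test wells on that plate plus 3 SD, cut at about 19% in these data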;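 note: 0% = DMSO alone and 100% = 87 µM carbachol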
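Assay system: Zebrafish TRPN1-YFP in HEK293 cells | Incubation: Dye loading 1 h at 37 °C, then 30 min room temperature | Measured by: Kinetic Fluo-8 fluorescence, ex 470-495, em 515-575 nm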
TRPML3 agonist – human TRPML3 channel agonists, primary screen, cell-based, HEK293 TRPML3-YFP, Fluo-8 calcium fluorescence, 3 µM | AID 1448, 2008 | activation, % at 3 µM | 100% = the carbachol control signal | Mucolipin-3 (Homo sapiens), Q8TDD5 | hit rate 0.29% among 220,000;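 active = activation above its plate's cutoff, the mean activation of the plate's test wells plus 3 SD, cut at about 12% in these data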;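 note: 0% = DMSO only wells and 100% = carbachol wells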
Target sequence (Q8TDD5 whole entry, looked up): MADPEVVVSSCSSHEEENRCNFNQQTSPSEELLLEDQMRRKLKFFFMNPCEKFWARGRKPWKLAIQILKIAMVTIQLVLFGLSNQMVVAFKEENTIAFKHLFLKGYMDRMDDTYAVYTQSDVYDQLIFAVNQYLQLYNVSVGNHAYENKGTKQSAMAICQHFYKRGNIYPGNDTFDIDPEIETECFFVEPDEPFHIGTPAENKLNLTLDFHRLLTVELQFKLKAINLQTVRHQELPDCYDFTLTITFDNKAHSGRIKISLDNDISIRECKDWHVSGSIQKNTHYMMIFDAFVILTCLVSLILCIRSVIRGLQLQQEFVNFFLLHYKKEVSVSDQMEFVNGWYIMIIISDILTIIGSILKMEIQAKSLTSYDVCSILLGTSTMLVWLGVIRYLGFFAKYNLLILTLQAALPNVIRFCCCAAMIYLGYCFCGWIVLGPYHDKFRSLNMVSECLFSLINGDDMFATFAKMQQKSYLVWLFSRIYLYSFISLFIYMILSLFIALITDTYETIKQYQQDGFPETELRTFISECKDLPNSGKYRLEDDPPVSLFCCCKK
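Material: TRPML3-YFP stable HEK293 cells | Dosing: One concentration, 3 µM nominal, 0.3% DMSO | Timing: 125 s total fluorescence read per well | Technique: Fluo-8 calcium dye fluorescence, ex 470-495, em 515-575 nm | Measure: Percent activation from peak-to-basal fluorescence ratio, scaled between DMSO and carbachol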
* marks the source's active call; other numbers are inactive results; nt = no result given. In the library only some 2% were active in any assay of this set; here they are far more common.

SMILES	CRFR2-BP ag	GPR7 antagonist	CRFBP-R2 block	zfTRPN1 agonist	TRPML3 agonist
Cc1ccc(NC(=O)CCN2C(=O)c3ccccc3C2=O)cc1	0.0	-5.8	12.3	nt	nt
Nc1ccc2c(c1)C(=NO)c1ccccc1-2	-3.2	nt	96.2*	nt	nt
COC(=O)c1cccc(NC(=O)CCCN2C(=O)NC3(CCCC3)C2=O)c1	-1.1	nt	-3.9	nt	nt
CCOc1ccc(Br)cc1C1=CC(=O)C[C@H](c2ccc(OC)cc2)C1	163.3*	nt	-77.4	nt	nt
CC(C)(C)OC(=O)NC(Cc1ccccc1)C(=O)N1CCC(C(=O)NCC(=O)Nc2ccc(F)cc2)CC1 (configuration not stated)	6.7	-7.2	66.7*	nt	nt
CCOC(=O)C1CCCCN1Cc1ccc(-c2ccccc2)cc1 (configuration not stated)	0.7	-19.9	-5.3	nt	nt
O=C(NCC1CCCO1)c1cccc2c1C(=O)c1ccc(N3CCC(Cc4ccccc4)CC3)cc1S2(=O)=O (configuration not stated)	83.4*	nt	-16.4	nt	nt
CC(=O)Nc1ccc(S(=O)(=O)Oc2ccccc2N2CCCCC2)cc1	0.5	20.0*	1.3	11.8	5.2
CC(C)(CSc1ccccn1)NS(=O)(=O)c1ccccc1	1.1	-2.7	10.5	-1.0	0.9
COc1ccc(NC(=O)CN(C2CCCCC2)S(C)(=O)=O)cc1OC	0.1	7.0	2.1	0.9	0.5
COCCNC(=O)C(c1cccs1)N(Cc1cccs1)C(=O)Cn1nnc2ccccc21 (configuration not stated)	0.7	3.4	-4.2	0.1	0.6
COCCn1c(SCC(=O)Nc2cccc(C(=O)OC)c2)nc2ccccc2c1=O	-3.8	-21.4	70.8*	0.2	0.2
C=CCOc1cccc(CNc2ccc3[nH]c(=O)[nH]c3c2)c1	0.1	-1.9	91.5*	1.0	1.3
CCOc1ccc(S(=O)(=O)N2CCCCC2)cc1NC(=O)CN1C(=O)NC(C)(c2ccccc2)C1=O (configuration not stated)	1.2	nt	-6.2	nt	nt
Nc1ncc(Br)cc1S(=O)(=O)Nc1ccccc1F	-0.7	10.6	9.2	nt	nt
Cc1cc(NS(=O)(=O)c2ccc(NC(=O)CCCOc3ccccc3C)cc2)nc(C)n1	0.4	-9.2	-35.7	nt	nt
COc1ccc(NC(=O)CNC(=O)c2nn(-c3ccc(OC)c(Cl)c3)c(=O)c3ccccc23)c(OC)c1	-0.7	-1.8	-0.3	nt	nt
C=CCc1cccc(/C=N/NC(=O)c2ccccc2OC)c1O	-1.8	18.9*	13.4	-1.4	-0.5
Nn1c(SCC(=O)Nc2ccc3c(c2)OCCO3)nnc1C(F)(F)F	-0.6	13.9*	3.9	0.2	0.3
COc1ccccc1CN(C)C(=O)C(c1ccccc1)c1ccccc1	-2.3	4.5	57.2*	nt	nt
Cc1cc(C)nc(SCc2nnc(SCc3ccc([N+](=O)[O-])cc3)n2Cc2ccco2)n1	-0.8	3.4	78.7*	-2.9	-1.4
CC(=O)NC(CC(C)C)C(=O)O (configuration not stated)	0.2	nt	2.1	nt	nt
CN(C)S(=O)(=O)c1ccc(C(=O)OCC(=O)Nc2ccccc2OC(F)F)cc1	1.7	-6.0	-0.2	-0.9	0.6
Cc1ccc(NC(=O)CSc2nnnn2-c2ccc3c(c2)OCO3)cc1C	0.0	-8.4	12.1	0.7	1.2
COc1cc([N+](=O)[O-])ccc1-c1ccc(/C=N/NC(=O)OC(C)(C)C)o1	57.2*	-9.5	-28.8	3.7	1.6
SMILES	CRFR2-BP ag	GPR7 antagonist	CRFBP-R2 block	zfTRPN1 agonist	TRPML3 agonist
Cc1cc(/C=C2\NC(=S)N(C)C2=O)ccc1N1CCCC1	282.6*	-8.2	-342.7	31.8*	12.1*
Cc1ccc(NC(=O)CN(C)C(=O)c2cc(-c3ccccc3)nn2-c2ccccc2)cc1	1.5	nt	3.5	nt	nt
COc1ccc(-c2cc(CCC(=O)N3CCN(c4cc(C)ccc4C)CC3)on2)cc1	-0.5	nt	0.0	nt	nt
COc1ccc2sc3ccccc3c(=O)c2c1	5.7	0.8	20.6	-2.1	-1.1
COc1ccc(/C=C/C(=O)NC(=S)Nc2ccc(S(=O)(=O)Nc3cc(OC)ncn3)cc2)cc1	-2.0	9.6	57.6*	1.7	0.2
CCn1cc(/C=C/c2cc[n+](C)cc2)c2ccccc21	56.2*	16.4	-24.4	nt	nt
CCOC(=O)c1c(C)[nH]c(C(=O)OCC(=O)Nc2sc(C(=O)N(C)C)c(C)c2C(=O)OCC)c1C	2.6	nt	87.0*	nt	nt
Cc1cc([N+](=O)[O-])ccc1NCc1ccccc1[N+](=O)[O-]	0.4	1.7	91.1*	0.7	0.4
CCOC(=O)C1CCCN(S(=O)(=O)NC[C@H]2O[C@@H](n3cnc4c(N)ncnc43)[C@H](O)[C@@H]2O)C1 (some centres not stated)	1.7	nt	-3.6	nt	nt
Cc1ccsc1C(=O)C1CCCN(Cc2cccn2-c2ccc(Cl)cn2)C1 (configuration not stated)	-0.4	39.5*	-8.7	-1.8	-0.4
O=C(Nc1nc2c(F)cc(F)cc2s1)c1ccc([N+](=O)[O-])o1	18.2	-8.9	80.0*	nt	nt
c1ccc(-n2c(-c3ccncc3)nnc2-c2ccco2)cc1	-0.5	-13.8	55.6*	0.1	0.4
CC(=O)Nc1ccc(NC(=O)c2nc(S(=O)(=O)Cc3cccc(C)c3)ncc2Cl)cc1	-0.9	16.9	72.8*	nt	nt
COC(=O)C1CN(C(=O)COc2ccc(Cl)cc2C)c2ccccc2O1 (configuration not stated)	2.9	8.6	9.6	nt	nt
CN(Cc1ccn[nH]1)C(=O)C1CCC(=O)N(Cc2cccc(C(F)(F)F)c2)C1 (configuration not stated)	0.1	6.7	-4.1	nt	nt
CS(=O)(=O)c1ccc(C(=O)NNC(=O)c2ccccc2-n2cccc2)cc1	0.0	nt	5.4	nt	nt
COC(=O)CSc1nn(-c2ccc(F)cc2)c(=S)s1	-9.9	-5.9	51.2*	-1.5	-1.0
COc1ccc(NC(=O)c2c(Nc3ccccc3)sc(C(=O)c3ccc(F)cc3)c2N)cc1	9.4	-0.3	9.8	2.5	-0.1
Cc1ccc(S(=O)(=O)N2C[C@H]3N(C(=O)OC(C)C)N(C(=O)OC(C)C)C[C@H](OC(=O)NCc4ccco4)[C@@]3(O)C2)cc1	-1.9	nt	1.0	nt	nt
COc1cccc(NC(=O)C2CCCN(S(=O)(=O)c3ccc(-n4cnnn4)cc3)C2)c1 (configuration not stated)	0.3	-12.9	86.3*	0.8	0.6
